The values that follow come from ChEMBL document CHEMBL2331121, “Design, synthesis, and pharmacological characterization of N- and O-substituted 5,6,7,8-tetrahydro-4H-isoxazolo[4,5-d]azepin-3-ol analogues: novel 5-HT(2A)/5-HT(2C) receptor agonists with pro-cognitive properties” (J Med Chem, 2013).

Active and inactive are the calls of the source. No cut-off for these calls is given here.

In experiment [1] the target is T1, 5-hydroxytryptamine receptor 2C (Homo sapiens, UniProt P28335).
T1 sequence (P28335 whole entry): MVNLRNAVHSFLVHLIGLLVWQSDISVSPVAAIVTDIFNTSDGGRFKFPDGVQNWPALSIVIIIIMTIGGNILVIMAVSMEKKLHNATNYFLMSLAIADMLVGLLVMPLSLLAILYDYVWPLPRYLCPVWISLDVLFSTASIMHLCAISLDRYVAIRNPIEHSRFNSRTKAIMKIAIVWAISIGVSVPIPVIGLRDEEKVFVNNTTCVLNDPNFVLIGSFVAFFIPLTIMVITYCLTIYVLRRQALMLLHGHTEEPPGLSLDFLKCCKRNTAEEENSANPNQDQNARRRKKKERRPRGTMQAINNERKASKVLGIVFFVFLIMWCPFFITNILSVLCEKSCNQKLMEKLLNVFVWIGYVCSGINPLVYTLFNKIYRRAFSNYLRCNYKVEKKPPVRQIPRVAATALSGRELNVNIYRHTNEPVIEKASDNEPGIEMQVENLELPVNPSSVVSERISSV
Kind of experiment: Agonist activity at human 5HT2C receptor expressed in HEK293 cells assessed as induction of intracellular calcium release measured for 90 secs by fluorescence assay. It is filed as functional, cell-based. The note with it: read-out: EC50. A general note: Calcium assays in cells follow changes in intracellular calcium, usually with a dye or a luminescent sensor.

In experiment [2] the target is T2, 5-hydroxytryptamine receptor 2A (Homo sapiens, UniProt P28223). Kind of experiment: Agonist activity at human 5HT2A receptor expressed in HEK293 cells assessed as induction of intracellular calcium release up to 1000 uM measured up to 90 secs by fluorescence assay. It is filed as functional, cell-based. The essentials:
(§1)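 Stable polyclonal 5-HT2A or 5-HT2C HEK293 cells seeded on poly-D-lysine plates (6 × 10⁴ cells/well). Next day loaded with Fluo-4/AM for 1 h at 37 °C in HBSS/20 mM HEPES/1 mM CaCl₂/1 mM MgCl₂/2.5 mM probenecid, pH 7.4. Fluorescence (485 ex/525 em) recorded before and up to 90 s after agonist. Response relative to 5-HT on the same plate. Duplicate, at least three times.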

The target of experiment [3] is T3, 5-hydroxytryptamine receptor 2C (Homo sapiens) (UniProt P28335).
T3 sequence (whole entry): T1 sequence (P28335 whole entry)
Kind of experiment: Agonist activity at human 5HT2C receptor expressed in HEK293 cells assessed as induction of intracellular calcium release by fluorescence assay relative to 5HT. It is filed as functional, cell-based. The essentials:
as §1

Experiment [4] has as its target T2, 5-hydroxytryptamine receptor 2A. Kind of experiment: biochemical. It is filed as cell-based, tsA201. The note with it: read-out: Ki.
Experiment [5] deals with T1, 5-hydroxytryptamine receptor 2C. Kind of experiment: Displacement of [3H]mesulergine from human 5HT2C receptor expressed in tsA201 cell membranes after 1 hr by scintillation counting analysis. A general note: In a radioligand displacement assay an active substance lowers the binding of a labelled ligand.
For experiment [6], the target named is T2, 5-hydroxytryptamine receptor 2A. Kind of experiment: Agonist activity at human 5HT2A receptor expressed in HEK293 cells assessed as induction of intracellular calcium release measured for 90 secs by fluorescence assay. It is filed as functional, cell-based. The note with it: read-out: EC50.
Experiment [7] shares this target. Kind of experiment: Agonist activity at human 5HT2A receptor expressed in HEK293 cells assessed as induction of intracellular calcium release by fluorescence assay relative to 5HT. In kind it is functional, cell-based. The essentials: as §1
In experiment [8] the target is T1, 5-hydroxytryptamine receptor 2C. Kind of experiment: Agonist activity at human 5HT2C receptor expressed in HEK293 cells assessed as accumulation of IP1 incubated for 1 hr at 37 degC followed by 15 mins at RT by TR-FRET assay. In kind it is functional, cell-based.
Experiment [9] has as its target T3, 5-hydroxytryptamine receptor 2C (Homo sapiens). Briefly: Agonist activity at human 5HT2C receptor expressed in HEK293 cells assessed as accumulation of IP1 incubated for 1 hr at 37 degC followed by 15 mins at RT by TR-FRET assay relative to 5HT. It is filed as functional, cell-based. In outline:
(§2)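 Polyclonal HEK293 lines stably expressing human 5-HT2A (variant 1) or 5-HT2C (INI isoform), detached and suspended at 1 × 10⁷ cells/mL in HBSS with 20 mM HEPES, 1 mM CaCl₂, 1 mM MgCl₂, pH 7.4. Ligands in buffer with 40 mM LiCl. Incubated 1 h at 37 °C, then 15 min RT. IP1 read by HTRF 665/615 ratio. Triplicate, at least four times.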

The target of experiment [10] is T2, 5-hydroxytryptamine receptor 2A. Briefly: Agonist activity at human 5HT2A receptor expressed in HEK293 cells assessed as accumulation of IP1 incubated for 1 hr at 37 degC followed by 15 mins at RT by TR-FRET assay relative to 5HT. In kind it is functional, cell-based. In outline: as §2
A general note: Time-resolved FRET reads energy transfer from a long-lived donor to a nearby acceptor.

Experiment [11] has the same target. Briefly: Agonist activity at human 5HT2A receptor expressed in HEK293 cells assessed as accumulation of IP1 incubated for 1 hr at 37 degC followed by 15 mins at RT by TR-FRET assay. In kind it is functional, cell-based.
For experiment [12], the target named is T4, 5-hydroxytryptamine receptor 2C (Rattus norvegicus) (UniProt P08909).
T4 sequence (whole entry): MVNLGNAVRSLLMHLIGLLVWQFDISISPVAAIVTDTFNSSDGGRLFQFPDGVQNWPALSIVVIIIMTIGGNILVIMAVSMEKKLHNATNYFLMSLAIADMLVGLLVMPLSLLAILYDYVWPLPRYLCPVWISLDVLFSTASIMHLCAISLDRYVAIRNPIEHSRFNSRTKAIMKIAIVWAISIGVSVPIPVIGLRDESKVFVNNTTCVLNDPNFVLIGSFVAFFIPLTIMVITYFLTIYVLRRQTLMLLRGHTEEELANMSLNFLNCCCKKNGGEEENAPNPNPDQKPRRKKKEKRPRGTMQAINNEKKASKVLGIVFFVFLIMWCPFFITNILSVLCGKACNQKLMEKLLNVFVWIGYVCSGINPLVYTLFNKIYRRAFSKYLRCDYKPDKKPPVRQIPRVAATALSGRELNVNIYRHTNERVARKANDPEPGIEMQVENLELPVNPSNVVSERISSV
Briefly: Displacement of [125I]-N-(p-I-Bn)-THAZ from 5HT2C in rat cerebral cortex membrane up to 50 uM after 1 hr by scintillation counting analysis. In kind it is cell membranes.

For experiment [13], the target named is T4, 5-hydroxytryptamine receptor 2C (Rattus norvegicus). Briefly: Displacement of [125I]-N-(p-I-Bn)-THAZ from 5HT2C receptor in rat hippocampal membrane after 1 hr by scintillation counting analysis. The note with it: Hippocampus. It is filed as cell membranes.
Experiment [14] shares this target. Kind of experiment: Displacement of [125I]-N-(p-I-Bn)-THAZ from 5HT2C receptor in rat cerebellum membrane after 1 hr by scintillation counting analysis. It is filed as cell membranes.
Experiment [15] shares this target. Briefly: Displacement of [125I]-N-(p-I-Bn)-THAZ from 5HT2C receptor in rat midbrain membrane after 1 hr by scintillation counting analysis. In kind it is cell membranes.
Experiment [16] has the same target. Briefly: Displacement of [125I]-N-(p-I-Bn)-THAZ from 5HT2C in rat cerebral cortex membrane at 300 uM after 1 hr by scintillation counting analysis. It is filed as cell membranes.
Experiment [17] deals with T3, 5-hydroxytryptamine receptor 2C (Homo sapiens). Kind of experiment: Agonist activity at human 5HT2C receptor expressed in HEK293 cells assessed as induction of intracellular calcium release up to 1000 uM measured up to 90 secs by fluorescence assay. In kind it is functional, cell-based. The essentials: as §1
The target of experiment [18] is T2, 5-hydroxytryptamine receptor 2A. Briefly: Ratio of EC50 for human 5HT2A receptor by calcium fiux-based fluorescence assay to EC50 for 5HT2A by IP1 accumulation-based TR-FRET assay. It is filed as functional.
Experiment [19] has as its target T3, 5-hydroxytryptamine receptor 2C (Homo sapiens). Briefly: Ratio of EC50 for human 5HT2C receptor by calcium fiux-based fluorescence assay to […] accumulation-based TR-FRET assay. In kind it is functional.

T2 sequence (P28223 whole entry): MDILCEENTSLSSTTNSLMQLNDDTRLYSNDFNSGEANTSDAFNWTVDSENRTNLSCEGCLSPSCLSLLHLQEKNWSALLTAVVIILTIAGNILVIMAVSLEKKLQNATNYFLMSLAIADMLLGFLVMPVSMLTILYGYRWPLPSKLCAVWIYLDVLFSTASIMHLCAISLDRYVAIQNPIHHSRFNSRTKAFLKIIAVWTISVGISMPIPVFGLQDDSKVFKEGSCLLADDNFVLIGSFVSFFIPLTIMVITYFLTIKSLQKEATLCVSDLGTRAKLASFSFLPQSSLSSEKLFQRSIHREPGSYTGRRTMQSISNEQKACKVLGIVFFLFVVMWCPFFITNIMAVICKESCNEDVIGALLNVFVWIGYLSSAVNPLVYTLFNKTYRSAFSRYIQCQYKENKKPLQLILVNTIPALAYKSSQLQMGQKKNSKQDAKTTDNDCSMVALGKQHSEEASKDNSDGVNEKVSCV

For the compound `COc1noc2c1CCNCC2`, the EC50 in experiment [1] was determined as 12000 nM. Further, the outcome in experiment [2] was Active. Also, in experiment [3], the Emax turned out to be 80%. The Ki in experiment [4] and in [5] was 300000 nM each time.
Regarding `Clc1cncc(N2CCNCC2)n1` [MK-212], the EC50 in experiment [6] was 420 nM; in experiment [8] it was 160 nM; in [1] it was 28 nM; in [11], 1200 nM. In addition, the Emax in experiment [7] is 97%; in experiment [9], 93%; in experiment [10], 101%; in experiment [3], 93%. Further, the Ki in experiment [4] was determined as 21000 nM; in [5], 3400 nM.
With `NCCc1c[nH]c2ccc(O)cc12`, the result in [12], in experiment [13], in experiment [14] and in experiment [15] was inactive.
`CC(=O)OCC[N+](C)(C)C`: the result in [16] was inactive.
With `N[C@@H](CCC(=O)O)C(=O)O`, the result in experiment [16] was inactive.
Turning to `C[C@H](N)Cn1ccc2cc(F)c(Cl)cc21`, the figures for the 50% effective concentration (EC50) in experiment [6] and in [1] were 27 nM and 4.7 nM, respectively. Besides, the figures for the Emax in [7] and in experiment [3] were 117% and 111%, respectively.
For the compound `CCn1oc2c(c1=O)CCNCC2`, the outcome in experiment [17] and in [2] was Active. For the same compound, the Ki in experiment [4] and in experiment [5] was 300000 nM in each case.
For `CCOc1noc2c1CCNCC2`, the values for the EC50 in experiment [6] and in [1] were 7900 nM and 3000 nM, respectively. For the same compound, the values for the maximal effect (Emax) in experiment [7] and in experiment [3] were 42% and 67%, respectively. The Ki in experiment [4] and in experiment [5] was 100000 nM throughout.
As to `c1ccc(COc2noc3c2CCNCC3)cc1`, the EC50 in experiment [6] came out at 240 nM; in experiment [8], 230 nM; in [1], 100 nM; in experiment [11], 1300 nM. Besides, the Emax in [7] came out at 59%; in experiment [9], 105%; in [10], 77%; in experiment [3] it was 84%. Moreover, the Ratio EC50 in [18] and in experiment [19] was 2 each time. Moreover, the Ki in [4] is 3300 nM; in [5], 1200 nM.
With `Cn1c2c(c3ccccc31)CCNCC2` [PNU-22394], the EC50 in [6] is 23 nM; in experiment [8] it was 120 nM; in experiment [1] it was 7.7 nM; in [11] it was 210 nM. The Emax in [7] stood at 102%; in [9] it was 97%; in [10], 98%; in experiment [3] it was 101%.

Usually EC50 stands for the concentration that produces a half-maximal response. Broadly, the Emax is the maximal effect, on the per cent scale that the assay sets. In general, Ki refers to a dissociation constant, usually derived from enzyme kinetics or from competition with a known ligand.
